Data from ChEMBL document CHEMBL1136716, “Tripeptide probes for tripeptidyl protease I production via gene transfer” (J Med Chem, 2003).

What was measured:
Assay type in all cases: functional, organism-based
[1] = species on record: Mus musculus; assay: Tested for Intensity of the Final Reaction Product ofTPP-I Histochemical Staining with compound in the presence of benzaldehyde in mouse kidney cell preparations;
How it was run: (§1)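 Mice were given an anesthetic overdose, then perfused transcardially with 0.9% saline followed by 2% paraformaldehyde in 0.2 M phosphate buffer. Tissues were postfixed 2 h, cryoprotected in 25% sucrose and frozen. Cryostat sections (10 µm) were embedded in 0.5% celloidin and incubated at 37 °C for 4 h in 0.1 M acetate pH 4.5 with 1 mM substrate plus 1 mg/mL of the listed aldehyde. Staining was scored by microscopy on ≥5 sections/animal from ≥3 animals.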

[2] = species on record: Mus musculus; assay: Tested for Color of the Final Reaction Product ofTPP-I Histochemical Staining with compound in the presence of benzaldehyde in mouse kidney cell preparations; yellow-green color was observed; how it was run: as §1
[3] = species on record: Mus musculus; assay: Tested for Intensity of the Final Reaction Product ofTPP-I Histochemical Staining with compound in the presence of p-anisaldehyde in mouse kidney cell preparations;; how it was run: as §1
[4] = species on record: Mus musculus; assay: Tested for Intensity of the Final Reaction Product ofTPP-I Histochemical Staining with compound in the presence of p-nitrobenzaldehyde in mouse kidney cell preparations;; how it was run: as §1
[5] = species on record: Mus musculus; assay: Tested for Color of the Final Reaction Product ofTPP-I Histochemical Staining with compound in the presence of p-nitrobenzaldehyde in mouse kidney cell preparations; yellow-greencolor was observed; how it was run: as §1
[6] = species on record: Mus musculus; assay: Tested for Color of the Final Reaction Product ofTPP-I Histochemical Staining with compound in the presence of p-anisaldehyde in mouse kidney cell preparations; yellow-green color was observed; how it was run: as §1
[7] = species on record: Mus musculus; assay: Tested for Intensity of the Final Reaction Product ofTPP-I Histochemical Staining with compound in the presence of p-nitrobenzaldehyde in mouse kidney cell preparations; how it was run: as §1
[8] = species on record: Mus musculus; assay: Tested for Intensity of the Final Reaction Product ofTPP-I Histochemical Staining with compound in the presence of benzaldehyde in mouse kidney cell preparations; how it was run: as §1
[9] = species on record: Mus musculus; assay: Tested for Color of the Final Reaction Product ofTPP-I Histochemical Staining with compound in the presence of p-nitrobenzaldehyde in mouse kidney cell preparations; yellow-greenautofluorescent color was observed; how it was run: as §1
[10] = species on record: Mus musculus; assay: Tested for Color of the Final Reaction Product ofTPP-I Histochemical Staining with compound in the presence of benzaldehyde in mouse kidney cell preparations; yellow-greenautofluorescent color was observed; how it was run: as §1
[11] = species on record: Mus musculus; assay: Tested for Color of the Final Reaction Product ofTPP-I Histochemical Staining with compound in the presence of p-anisaldehyde in mouse kidney cell preparations; yellow-greenautofluorescent color was observed; how it was run: as §1
[12] = species on record: Mus musculus; assay: Tested for Color of the Final Reaction Product ofTPP-I Histochemical Staining with compound in the presence of benzaldehyde in mouse kidney cell preparations; brown color was observed; how it was run: as §1
[13] = species on record: Mus musculus; assay: Tested for Color of the Final Reaction Product ofTPP-I Histochemical Staining with compound in the presence of p-nitrobenzaldehyde in mouse kidney cell preparations; brown color was observed; how it was run: as §1

SMILES	Activity [1]	Activity [2]	Activity [3]	Activity [4]	Activity [5]	Activity [6]	Activity [7]	Activity [8]	Activity [9]	Activity [10]	Activity [11]	Activity [12]	Activity [13]
CC(NC(=O)[C@H](C)N)C(=O)N[C@@H](Cc1ccccc1)C(=O)NNc1ccc2c(c1)C(=O)c1ccccc1C2=O (stereo partly specified)	yellow-green color was observed	yellow-green color was observed	yellow-green color was observed	yellow-green color was observed	yellow-green color was observed	yellow-green color was observed	–	–	–	–	–	–	–
C[C@H](NC(=O)[C@@H]1CCCN1C(=O)CN)C(=O)n1nc2cccc3c2c1-c1cccc(Cl)c1C3=O	–	–	yellow-greenautofluorescent color was observed	–	–	–	yellow-greenautofluorescent color was observed	yellow-greenautofluorescent color was observed	yellow-greenautofluorescent color was observed	yellow-greenautofluorescent color was observed	yellow-greenautofluorescent color was observed	–	–
NCC(=O)N1CCC[C@H]1C(=O)N[C@@H](CO)C(=O)NNc1cccc2c1C(=O)c1ccccc1C2=O	–	–	–	–	–	–	brown color was observed	brown color was observed	–	–	–	brown color was observed	brown color was observed
